Results on 18 compounds are retold here after paper PMC10373209 (ACS Omega, 2023).

“Also recorded” adds a separate entry of the source.

Series [1] has as its system SRP-ΔΔΔΔ (ΔΔΔΔpdr). Put plainly: Yeast growth inhibition dose-response, SRP-ΔΔΔΔ. The format is cell-based, Saccharomyces cerevisiae. To be noted: 1–128 μM range. In short, it runs like this: (§1)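 S. cerevisiae haploid MATa deletion strains (wild-type reference BY4741) were grown in YPD at 25 °C. In a broth microdilution assay, an inoculum of OD620 0.001 (~25,000 cells/mL) was exposed to test compound at 1–128 μM in 1:2 serial dilutions. The zero control was eight technical replicates of 1% (v/v) DMSO.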

For series [2], the target named is Taq DNA polymerase (Thermus aquaticus, UniProt P19821). Briefly: Taq DNA polymerase inhibition. The format is biochemical. To be noted: for inhibitory activity against Taq DNA polymerase (in words): PCR assay.
Chain of Taq DNA polymerase (P19821 whole entry): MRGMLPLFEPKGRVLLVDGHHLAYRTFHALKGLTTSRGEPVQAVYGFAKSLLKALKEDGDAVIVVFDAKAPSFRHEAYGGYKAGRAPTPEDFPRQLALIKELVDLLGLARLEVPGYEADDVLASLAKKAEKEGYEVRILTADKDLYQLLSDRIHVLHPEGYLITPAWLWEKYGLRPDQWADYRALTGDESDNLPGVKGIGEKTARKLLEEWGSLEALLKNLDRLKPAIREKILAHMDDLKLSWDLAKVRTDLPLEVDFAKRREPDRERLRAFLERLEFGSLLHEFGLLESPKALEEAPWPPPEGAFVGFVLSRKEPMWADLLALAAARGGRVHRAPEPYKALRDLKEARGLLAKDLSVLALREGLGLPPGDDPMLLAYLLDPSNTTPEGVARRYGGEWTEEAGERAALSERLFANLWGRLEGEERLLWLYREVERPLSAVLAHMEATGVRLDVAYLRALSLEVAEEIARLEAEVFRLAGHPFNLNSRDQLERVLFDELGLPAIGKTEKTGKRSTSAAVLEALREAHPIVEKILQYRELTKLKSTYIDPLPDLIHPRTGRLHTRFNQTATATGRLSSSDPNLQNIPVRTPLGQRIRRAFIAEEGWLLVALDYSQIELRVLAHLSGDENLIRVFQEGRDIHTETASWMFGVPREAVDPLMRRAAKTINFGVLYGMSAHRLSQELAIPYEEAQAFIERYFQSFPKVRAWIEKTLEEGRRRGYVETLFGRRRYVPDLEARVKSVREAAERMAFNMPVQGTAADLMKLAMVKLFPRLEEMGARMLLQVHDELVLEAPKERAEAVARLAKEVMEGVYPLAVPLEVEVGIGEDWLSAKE
Series [3] relates to Δrad9 Δrad52 (ΔΔrad). Put plainly: Yeast growth inhibition dose-response, Δrad9 Δrad52. Format: cell-based, Saccharomyces cerevisiae. To be noted: for cytotoxicity in ΔΔrad (in words): 1–128 μM range; for DNA damage in S. cerevisiae (in words): inferred from hypersensitivity of Δrad9 Δrad52. In short, it runs like this:
as §1

The target of series [4] is M-MLV Reverse Transcriptase (RT-MMLV) (Moloney murine leukemia virus, UniProt P03355). Briefly: Retrotranscription inhibition. The format is biochemical, myeloid murine leukemia virus.

Turning to `C=CCCCOc1ccc2ccc(=O)oc2c1` [Compound 4c, 7-(Pent-4-en-1-yloxy)-2H-chromen-2-one], the “cytotoxicity in ΔΔΔΔpdr strain (in words)” value in series [1] is recorded as “cytotoxic”.

`COc1ccc2oc(=O)cc(CSC(C)=O)c2c1` [Compound 3f, S-((6-Methoxy-2-oxo-2H-chromen-4-yl)methyl) ethanethioate]: the “inhibitory activity against Taq DNA polymerase (in words)” value (from here on “inhibitory activity”) in series [2] is “absence of activity”.

Take `O=c1ccc2ccc(OCCC3CO3)cc2o1` (stereo not drawn) [Compound 5b, 7-(2-(Oxiran-2-yl)ethoxy)-2H-chromen-2-one]: in series [3], the “cytotoxicity in ΔΔrad (in words)” value was “Cytotoxicity was observed” and the “DNA damage in S. cerevisiae (in words)” value was “caused DNA damage; also recorded: showed DNA damaging activity”. Moreover, the “activity in RT-PCR assay (in words)” value in series [4] was “without activity”.

Consider `O=c1cc(OCCCC2CO2)c2ccccc2o1` (stereo not drawn) [Compound 5a, 4-(3-(Oxiran-2-yl)propoxy)-2H-chromen-2-one], for which, in series [3], the “cytotoxicity in ΔΔrad (in words)” value was “Cytotoxicity was observed” and the “DNA damage in S. cerevisiae (in words)” value is recorded as “showed DNA damaging activity”. Further, the “activity in RT-PCR assay (in words)” value in series [4] is on record as “did not show activity”.

In the case of `O=c1cc(CCl)c2cc(O)ccc2o1` [Compound 2b, 4-(Chloromethyl)-6-hydroxy-2H-chromen-2-one], in series [2], the “inhibitory activity” value was “low or null in vitro activity”.

Regarding `O=c1cc(CCl)c2c(O)cc(O)cc2o1` [Compound 2d, 4-(Chloromethyl)-5,7-dihydroxy-2H-chromen-2-one], in series [2], the half-inhibitory concentration (IC50) (in general, the midpoint of a concentration-inhibition curve) came to 20.7 ± 2.1 µM.

On to `CCCCCCCOc1ccc2ccc(=O)oc2c1` [Compound 6c, 7-(Heptyloxy)-2H-chromen-2-one], for which the “cytotoxicity in ΔΔΔΔpdr strain (in words)” value in series [1] is given as “cytotoxic”.

With `CC(=O)SCc1cc(=O)oc2cc(O)ccc12` [Compound 3d, S-((7-Hydroxy-2-oxo-2H-chromen-4-yl)methyl) ethanethioate], in series [2], inhibition was half-maximal at 143 ± 4.22 µM (IC50).

Regarding `CC(=O)OC[C@@H]1OC(Oc2ccc3ccc(=O)oc3c2)C(OC(C)=O)[C@H](OC(C)=O)C1OC(C)=O` (stereo partly drawn) [Compound 7c, (2S,4R)-2-(Acetoxymethyl)-6-((2-oxo-2H-chromen-7-yl)oxy)tetrahydro-2H-pyran-3,4,5-triyl triacetate], in series [1], the “cytotoxicity in ΔΔΔΔpdr strain (in words)” value is “cytotoxic”.

For `C=CCCOc1ccc2ccc(=O)oc2c1` [Compound 4b, 7-(But-3-en-1-yloxy)-2H-chromen-2-one], the “cytotoxicity in ΔΔΔΔpdr strain (in words)” value in series [1] is “cytotoxic”.

On to `O=c1cc(CCl)c2ccc(O)c(O)c2o1` [Compound 2c, 4-(Chloromethyl)-7,8-dihydroxy-2H-chromen-2-one], for which, in series [2], the IC50 worked out at 142 ± 3.4 µM.

For `O=c1cc(CCl)c2ccc(O)cc2o1` [Compound 2a, 4-(Chloromethyl)-7-hydroxy-2H-chromen-2-one], the “inhibitory activity” value in series [2] is listed as “low or null in vitro activity”.

As for `CCCCOc1ccc2ccc(=O)oc2c1` [Compound 6a, 7-Butoxy-2H-chromen-2-one], in series [1], the “cytotoxicity in ΔΔΔΔpdr strain (in words)” value is listed as “cytotoxic”.

Consider `O=c1ccc2ccc(OCCCC3CO3)cc2o1` (stereo not drawn) [Compound 5c, 7-(3-(Oxiran-2-yl)propoxy)-2H-chromen-2-one], for which, in series [3], the “cytotoxicity in ΔΔrad (in words)” value is “Cytotoxicity was observed” and the “DNA damage in S. cerevisiae (in words)” value is on record as “caused DNA damage; also recorded: showed DNA damaging activity”.

For the compound `CCCCCCOc1ccc2ccc(=O)oc2c1` [Compound 6b, 7-(Hexyloxy)-2H-chromen-2-one], the “cytotoxicity in ΔΔΔΔpdr strain (in words)” value in series [1] was “cytotoxic”.

For `CC(=O)Oc1ccc2c(CSC(C)=O)cc(=O)oc2c1` [Compound 3c, 4-((Acetylthio)methyl)-2-oxo-2H-chromen-7-yl acetate], half-maximal inhibition in series [2] (IC50) required 48.2 ± 1.2 µM.

Regarding `CC(=O)Oc1ccc2oc(=O)cc(CSC(C)=O)c2c1` [Compound 3g, 4-((Acetylthio)methyl)-2-oxo-2H-chromen-6-yl acetate], the “cytotoxicity in ΔΔΔΔpdr strain (in words)” value in series [1] is given as “cytotoxic”. Also, in series [2], the “inhibitory activity” value is given as “without activity; also recorded: did not show in vitro activity”.

`CC(=O)SCc1cc(=O)oc2ccc(O)cc12` [Compound 3e, S-((6-Hydroxy-2-oxo-2H-chromen-4-yl)methyl) ethanethioate] yielded an IC50 in series [2] of 188 ± 19.4 µM.
